MsrA inhibitor: bovine MsrA inhibition. inhibition, % at 15.5 µM. purified bovine MsrA, absorbance read-out. AID 651718. actives 0.75% (n = 360,000); in the data active = inhibition above about 4.5%;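 note: 0% = vehicle wells with enzyme and 100% = reference inhibitor wells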
MsrA act: activates bovine MsrA enzyme; purified bovine MsrA, absorbance read-out; activation, % at 10.6 µM; actives 0.3% (n = 360,000); AID 602163; in the data active = activation above about 7.5%;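 note: 0% = vehicle and 100% = reference activator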
proCasp3 act: activates human procaspase-3; activation, % at 8.5 µM; AID 463141; recombinant procaspase-3 D3A, Ac-DEVD-pNA absorbance 405 nm; actives 0.11% (n = 330,000);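 active = activation above the mean of all tested compounds plus 3 SD, cut at about 21% in these data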;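 note: 0% = DMSO alone and 100% = DMSO wells spiked with extra 5 µM PC-3 D3A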
Target sequence (P42574 whole entry D9A/D28A/D175A): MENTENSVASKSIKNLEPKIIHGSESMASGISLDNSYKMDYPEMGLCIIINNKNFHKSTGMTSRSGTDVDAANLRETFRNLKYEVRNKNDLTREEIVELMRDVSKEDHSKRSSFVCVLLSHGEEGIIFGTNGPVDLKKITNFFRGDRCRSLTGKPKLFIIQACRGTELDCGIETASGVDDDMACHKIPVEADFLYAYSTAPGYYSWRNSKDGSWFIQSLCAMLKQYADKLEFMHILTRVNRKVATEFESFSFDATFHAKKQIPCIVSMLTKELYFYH
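Assay system: Procaspase-3 D3A mutant, all three cleavage aspartates alanine. Buffer or medium: Zinc-free HEPES saline buffer with Triton X-100. Times: 1 h compound preincubation, 2 h substrate hydrolysis at 25 °C. Measured by: 405 nm absorbance of p-nitroaniline, reads at 0 and 120 min. Read-out basis: percent activation relative to control range. Replicates: singlicate.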
proCasp7 act: counter-screen: procaspase-7 (human) activation; activation, % at 8.5 µM; actives 0.093% (n = 330,000); P55210; recombinant procaspase-7, Ac-DEVD-pNA absorbance 405 nm; D23A/D198A/D206A triple mutant, cannot self-cleave; scale: DMSO 0, 5 µM enzyme 100;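 active = percent activation above the screen-wide mean plus 3 SD, cut at about 25% in these data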
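Detection: p-Nitroaniline absorbance at 405 nm, read at 0 and 120 min; system: Uncleavable procaspase-7 mutant enzyme; evaluation: % activation from two-timepoint absorbance difference, scaled to controls; times: 1 h enzyme–compound preincubation and 2 h substrate reaction, both 25 °C; buffer or medium: Zinc-free HEPES pH 7.4 with 300 mM NaCl, 0.01% Triton X-100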
Numbers without * were called inactive; . = no result given. This is a sample that favours compounds with a hit; in the whole collection about 1.2% have one here.

SMILES | MsrA inhibitor | MsrA act | proCasp3 act | proCasp7 act
CCOc1cc([N+](=O)[O-])cc(/C=C2/NC(=O)N(Cc3ccccc3F)C2=O)c1O | 4.6* | -4 | 10 | 1
CO[C@H]1/C=C/O[C@@]2(C)Oc3c(C)c(O)c4c(O)c(c(C=NN5CCN(C)CC5)c(O)c4c3C2=O)NC(=O)/C(C)=C\C=C\[C@H](C)[C@H](O)[C@@H](C)[C@@H](O)[C@@H](C)[C@H](OC(C)=O)[C@@H]1C | 2 | 2 | 2 | -7
C/C(=N\N=C1\NC(=O)CC(C(=O)O)S1)c1ccc(F)cc1 (stereo not given) | 1 | -4 | 11 | -2
Brc1ccc(-c2csc(N3CCC(c4ccccc4)C3)n2)cc1 (stereo not given) | 0 | -5 | 34* | 11
COC(=O)c1cccc(-n2sc3ccccc3c2=O)c1 | 1 | 11* | -25 | -26
Nc1nc2c(ncn2C2CCCC2)c(=O)[nH]1 | 0 | -2 | . | .
Cc1cc(/C=C(/C#N)c2cccc(Cl)c2)c(C)n1C | 4.6* | -4 | 8 | -15
CCN(CCCNC(=O)C1CCC(=O)N1Cc1ccc(F)cc1)c1cccc(C)c1 (stereo not given) | 0 | 11* | 4 | 4
Cc1ccc2nc(-c3ccc(NC(=O)COCC(=O)O)cc3)sc2c1 | 4.5* | -5 | 1 | 1
O=[N+]([O-])c1ccc(-c2nc3ccc([N+](=O)[O-])cc3[nH]2)cc1 | 1 | -8 | -2 | 3
O=C(N/N=C/C(Cl)=C\c1ccccc1)c1ccco1 | 4 | -5 | -2 | -5
CC1Cc2ccccc2N1C(=O)COC(=O)c1cc(Br)ccc1O (stereo not given) | -1 | -4 | 2 | -7
CCSc1n[nH]c(=S)s1 | -1 | 8.5* | -6 | -10
CCCCN1CC(COCc2ccccc2)Oc2cccc(NCc3cc(OC)c(OC)c(OC)c3)c2S1(=O)=O (stereo not given) | 0 | . | . | .
COc1ccc(Nc2nc3cc(C)ccc3cc2C#N)c(OC)c1 | 0 | -1 | 4 | 9
C1CCN(c2nc3nonc3nc2N2CCCC2)C1 | 5.1* | -4 | 1 | 13
Cc1ccc(NC(=O)CSc2nc3ccccc3nc2N2CCCC2)cc1 | 1 | -2 | 40* | -2
NC(=S)N=Nc1c(O)[nH]c2ccc(F)cc12 | 4.5* | -2 | 2 | 7
Cc1nc(-c2ccc([N+](=O)[O-])cc2)sc1C(=O)O | 4.6* | -16 | 4 | -3
CC(=O)C1=C(C)N(Cc2ccc(Br)cc2)C(=S)NC1c1ccc(F)cc1 (stereo not given) | 1 | . | . | .
CC(C)(C)OC(=O)NCC(=O)Oc1cc2oc(=O)cc(-c3ccccc3)c2cc1Cl | 2 | -5 | -2 | 3
CCOC(=O)c1cc2ccc(OC)cc2oc1=O | 4.6* | -6 | 8 | 4
Cc1ccccc1S(=O)(=O)N1CCCc2nc(-c3ccccc3)ccc21 | -1 | . | . | .
Cc1ccsc1/C=C(\C(=O)c1ccc(OC(C)C)cc1)c1nc2ccccc2o1 | 4.6* | -13 | -1 | 6
O=C(O)C/C(=C\c1cc(Br)cs1)c1nc2ccccc2o1 | 4.6* | -5 | 7 | 3
SMILES | MsrA inhibitor | MsrA act | proCasp3 act | proCasp7 act
CC(C)c1ccc(NC(=O)CSc2nc3ccccc3nc2N2CCCC2)cc1 | 0 | -2 | 0 | -4
Cn1cccc([N+](=O)[O-])c1=O | 2 | -9 | . | .
C[C@@H]1OC(C2CCCCC2)N(C)[C@H]2C[C@H]3c4[nH]c5c(-c6ccccc6)cccc5c4CCN3C(=O)[C@@H]12 (stereo not given in full) | -2 | . | . | .
CC(=O)Nc1nc(C)c(-c2csc(Nc3cccc(C(C)=O)c3)n2)s1 | 4.6* | -2 | 0 | 0
Cc1cccc(NC(=O)c2sc3nc(N)c(C#N)cc3c2N)c1 | 4.6* | -8 | -9 | -16
Nc1ccc2nc(-c3cccc(-c4nc5ccc(N)cc5[nH]4)c3)[nH]c2c1 | 4.6* | -3 | -14 | -7
COCCCNC(=O)[C@@H](Cc1ccccc1)NC(=O)[C@H]1O[C@@H](n2ccc(=O)[nH]c2=O)[C@H](O)[C@@H]1O | 0 | . | . | .
Cc1oc2c(CN(C)C)c(O)ccc2c(=O)c1-c1cscn1 | 4.8* | -5 | -3 | 1
CS(=O)(=O)c1ccc2nc(NC(=O)c3ccc(Cl)cc3)sc2c1 | 0 | -4 | 2 | -16
O=C(N/N=C/c1cc2ccccc2nc1Cl)/C(=C/c1cccs1)NC(=O)c1ccccc1 | 3 | -5 | 3 | -1
CC(C)(C)OC(=O)N1CCC2CCN(CCc3ccccc3)CC21 (stereo not given) | -1 | . | . | .
NC(=O)c1nn2c(C(F)(F)F)cc(-c3ccccc3)nc2c1Br | 4.6* | -8 | 2 | 14
COC(=O)C(Cc1ccc(O)cc1)NS(=O)(=O)Cc1ccccc1 (stereo not given) | -1 | . | . | .
COc1ccc(-c2nnc(-c3cccnc3)o2)cc1OC | 2 | -1 | -3 | 5
